Calls of active or inactive are those of the source. No cut-off for these calls is given here.
What was measured:
[1] = system: Mus musculus; test: Anticonvulsant activity against subcutaneous strychnine-induced seizure in Albino CF1 mouse at 100 mg/kg, ip after 0.5 hrs; type: functional, organism-based; parameters: dose 100 mg/kg
How it was run: (§1)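 Test compounds given i.p. to mice at 0.01 mL/g, at 30, 100 or 300 mg/kg. The seizure challenge followed at 0.5 h and at 4 h after dosing. The value recorded is the lowest dose that protected half or more of the mice. Where no activity was seen, the maximum dose given was 300 mg/kg.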

[2] = system: Mus musculus; test: Anticonvulsant activity in Albino CF1 mouse upto 300 mg/kg, ip in maximal electroshock seizure test; type: functional, organism-based; parameters: dose 300 mg/kg
How it was run: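 Mice dosed i.p. (0.01 mL/g) at 30, 100 and 300 mg/kg. Electroshock challenge run 30 min and 4 h after dosing.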

[3] = system: Mus musculus; test: Anticonvulsant activity against subcutaneous strychnine-induced seizure in Albino CF1 mouse at 300 mg/kg, ip after 4 hrs; type: functional, organism-based; parameters: dose 300 mg/kg; how it was run: as §1
[4] = system: Mus musculus; test: Neurotoxicity in Albino CF1 mouse at 100 mg/kg, ip after 0.5 hrs by Rotarod test; type: toxicity, organism-based; parameters: dose 100 mg/kg, route intraperitoneal; conditions: in vivo
How it was run: (§2)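 Rotarod test in mice pre-trained to stay on the rod for two consecutive 90 s trials. Compounds given i.p. at 30, 100 or 300 mg/kg, with testing at 0.5 h and 4 h. Deficit was scored as failure to keep balance on the rod for 1 min in each of three trials. The value recorded is the lowest dose affecting half or more of the mice.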

[5] = system: Mus musculus; test: Anticonvulsant activity against subcutaneous pentylenetetrazole-induced seizure in Albino CF1 mouse at 300 mg/kg, ip after 0.5 hrs; type: functional, organism-based; parameters: dose 300 mg/kg; how it was run: as §1
[6] = system: Mus musculus; test: Anticonvulsant activity against subcutaneous pentylenetetrazole-induced seizure in Albino CF1 mouse at 100 mg/kg, ip after 4 hrs; type: functional, organism-based; parameters: dose 100 mg/kg; how it was run: as §1
[7] = system: Mus musculus; test: Anticonvulsant activity against intraperitoneal picrotoxin-induced seizure in Albino CF1 mouse at 100 mg/kg, ip after 4 hrs; type: functional, organism-based; parameters: dose 100 mg/kg
How it was run: (§3)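 Mice received the test compound by intraperitoneal injection at 30, 100 or 300 mg/kg. They were then challenged with intraperitoneal picrotoxin and scored for anticonvulsant protection 0.5 h or 4 h after dosing. The value recorded is the lowest dose that protected half or more of the mice. A dash means no activity up to 300 mg/kg.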

[8] = system: Mus musculus; test: Neurotoxicity in Albino CF1 mouse at 300 mg/kg, ip after 4 hrs by Rotarod test; type: toxicity, organism-based; parameters: dose 300 mg/kg, route intraperitoneal; conditions: in vivo; how it was run: as §2
[9] = system: Mus musculus; test: Anticonvulsant activity against intraperitoneal picrotoxin-induced seizure in Albino CF1 mouse at 30 mg/kg, ip after 0.5 hrs; type: functional, organism-based; parameters: dose 30 mg/kg; how it was run: as §3
[10] = system: Mus musculus; test: Anticonvulsant activity against intraperitoneal picrotoxin-induced seizure in Albino CF1 mouse at 300 mg/kg, ip after 0.5 hrs; type: functional, organism-based; parameters: dose 300 mg/kg; how it was run: as §3
[11] = system: Mus musculus; test: Anticonvulsant activity against intraperitoneal picrotoxin-induced seizure in Albino CF1 mouse at 300 mg/kg, ip after 4 hrs; type: functional, organism-based; parameters: dose 300 mg/kg; how it was run: as §3
[12] = system: Mus musculus; test: Anticonvulsant activity against subcutaneous pentylenetetrazole-induced seizure in Albino CF1 mouse at 30 mg/kg, ip after 0.5 hrs; type: functional, organism-based; parameters: dose 30 mg/kg; how it was run: as §1
[13] = system: Mus musculus; test: Anticonvulsant activity against subcutaneous strychnine-induced seizure in Albino CF1 mouse at 300 mg/kg, ip after 0.5 hrs; type: functional, organism-based; parameters: dose 300 mg/kg; how it was run: as §1
[14] = system: Mus musculus; test: Anticonvulsant activity against subcutaneous pentylenetetrazole-induced seizure in Albino CF1 mouse at 300 mg/kg, ip after 4 hrs; type: functional, organism-based; parameters: dose 300 mg/kg; how it was run: as §1
[15] = system: Mus musculus; test: Anticonvulsant activity against intraperitoneal picrotoxin-induced seizure in Albino CF1 mouse at 100 mg/kg, ip after 0.5 hrs; type: functional, organism-based; parameters: dose 100 mg/kg; how it was run: as §3
[16] = system: Mus musculus; test: Neurotoxicity in Albino CF1 mouse at 100 mg/kg, ip after 4 hrs by Rotarod test; type: toxicity, organism-based; parameters: dose 100 mg/kg, route intraperitoneal; conditions: in vivo; how it was run: as §2
[17] = system: Mus musculus; test: Anticonvulsant activity against subcutaneous pentylenetetrazole-induced seizure in Albino CF1 mouse at 30 mg/kg, ip after 4 hrs; type: functional, organism-based; parameters: dose 30 mg/kg; how it was run: as §1
[18] = system: Mus musculus; test: Neurotoxicity in Albino CF1 mouse at 300 mg/kg, ip after 0.5 hrs by Rotarod test; type: toxicity, organism-based; parameters: dose 300 mg/kg, route intraperitoneal; conditions: in vivo; how it was run: as §2
[19] = system: Mus musculus; test: Neurotoxicity in Albino CF1 mouse at 30 mg/kg, ip after 0.5 hrs by Rotarod test; type: toxicity, organism-based; parameters: dose 30 mg/kg, route intraperitoneal; conditions: in vivo; how it was run: as §2
[20] = system: Mus musculus; test: Anticonvulsant activity against subcutaneous pentylenetetrazole-induced seizure in Albino CF1 mouse at 100 mg/kg, ip after 0.5 hrs; type: functional, organism-based; parameters: dose 100 mg/kg; how it was run: as §1

In the case of `Cc1cccc(C)c1NC(=O)CCCN1C(=O)c2ccccc2C1=O`, the Activity [1] is reported as “Active”, the Activity [2] is reported as “inactive” and the Activity [3] is reported as “Active”. For the same molecule, the Activity [4] was “Active”, the Activity [5] was “inactive” and the Activity [6] was “Active”. The Activity [7] was “Active”, the Activity [8] was “Active” and the Activity [9] was “Active”.

`C/C(=N/NC(=O)CCCN1C(=O)c2ccccc2C1=O)c1ccc(C)cc1` was tested, and the Activity [10] was “Active”, the Activity [11] was “inactive” and the Activity [2] was “inactive”. The Activity [3] was “inactive”, the Activity [4] was “Active” and the Activity [12] was “Active”. For the same molecule, the Activity [13] was “inactive”, the Activity [8] was “Not Active” and the Activity [14] was “inactive”.

For `Cc1c(Cl)cccc1NC(=O)CCCN1C(=O)c2ccccc2C1=O`, the Activity [11] was “Active”, the Activity [15] was “Active” and the Activity [16] was “Active”. For the same molecule, the Activity [2] was “inactive”, the Activity [3] was “inactive” and the Activity [5] was “Active”. For the same molecule, the Activity [13] was “Active”, the Activity [17] was “Active” and the Activity [18] was “Active”.

`O=C(CCCN1C(=O)c2ccccc2C1=O)Nc1ccc(Cl)cc1` was tested, and the Activity [10] was “Active”, the Activity [11] was “inactive” and the Activity [1] was “Active”. For the same molecule, the Activity [2] was “inactive”, the Activity [3] was “Active” and the Activity [5] was “inactive”. The Activity [19] was “Active”, the Activity [8] was “Active” and the Activity [14] was “inactive”.

With `Cc1cc(NC(=O)CCCN2C(=O)c3ccccc3C2=O)ccc1Br` the Activity [20] was “Active”, the Activity [11] was “Active” and the Activity [15] was “Active”. The Activity [2] was “inactive”, the Activity [3] was “inactive” and the Activity [4] was “Active”. For the same molecule, the Activity [13] was “inactive”, the Activity [8] was “Active” and the Activity [14] was “inactive”.

Reference: ChEMBL document CHEMBL1142874, “Design and synthesis of anticonvulsants from a combined phthalimide-GABA-anilide and hydrazone pharmacophore” (Eur J Med Chem, 2007)
